Experimental data published in article PMC4834983 (Journal of medicinal chemistry, 2015).

Tests used:
[1] = tested on: Stat5:Stat5; test: Cell-free EMSA, EGF-stimulated NIH3T3/hEGFR nuclear extracts, MGFe probe; assay type: biochemical, mouse; details: 5 μM, 30 min pre-incubation
Summary of the method: (§1)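 Nuclear extracts from EGF-stimulated NIH3T3/hEGFR fibroblasts, containing active Stat1, Stat3 and Stat5, preincubated with 5 μM test compound for 30 min at room temperature. Then incubated 30 min with 32P-labelled probe before EMSA: hSIE (Stat1/Stat3 binding) or MGFe (bovine β-casein element; Stat1/Stat5 binding). STAT:DNA bands quantified as percent of control.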

[2] = tested on: pStat1; test: Immunoblotting, EGF-stimulated NIH3T3/hEGFR fibroblasts; assay type: cell-based, mouse; details: 5 μM pre-treatment
Summary of the method: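 NIH3T3/hEGFR fibroblasts pretreated with or without 5 μM test compound for 3 h, then stimulated with 1 μg/ml EGF for 12 min. Whole-cell lysates, equal total protein, immunoblotted for pStat1/Stat1, pStat5/Stat5 and pErk1/2/Erk1/2.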

[3] = target: T1, Stat1:Stat1 (Mus musculus, UniProt P42225); test: Cell-free EMSA, EGF-stimulated NIH3T3/hEGFR nuclear extracts; assay type: biochemical; details: 5 μM, 30 min pre-incubation
T1 sequence (P42225 2-749 limits assumed): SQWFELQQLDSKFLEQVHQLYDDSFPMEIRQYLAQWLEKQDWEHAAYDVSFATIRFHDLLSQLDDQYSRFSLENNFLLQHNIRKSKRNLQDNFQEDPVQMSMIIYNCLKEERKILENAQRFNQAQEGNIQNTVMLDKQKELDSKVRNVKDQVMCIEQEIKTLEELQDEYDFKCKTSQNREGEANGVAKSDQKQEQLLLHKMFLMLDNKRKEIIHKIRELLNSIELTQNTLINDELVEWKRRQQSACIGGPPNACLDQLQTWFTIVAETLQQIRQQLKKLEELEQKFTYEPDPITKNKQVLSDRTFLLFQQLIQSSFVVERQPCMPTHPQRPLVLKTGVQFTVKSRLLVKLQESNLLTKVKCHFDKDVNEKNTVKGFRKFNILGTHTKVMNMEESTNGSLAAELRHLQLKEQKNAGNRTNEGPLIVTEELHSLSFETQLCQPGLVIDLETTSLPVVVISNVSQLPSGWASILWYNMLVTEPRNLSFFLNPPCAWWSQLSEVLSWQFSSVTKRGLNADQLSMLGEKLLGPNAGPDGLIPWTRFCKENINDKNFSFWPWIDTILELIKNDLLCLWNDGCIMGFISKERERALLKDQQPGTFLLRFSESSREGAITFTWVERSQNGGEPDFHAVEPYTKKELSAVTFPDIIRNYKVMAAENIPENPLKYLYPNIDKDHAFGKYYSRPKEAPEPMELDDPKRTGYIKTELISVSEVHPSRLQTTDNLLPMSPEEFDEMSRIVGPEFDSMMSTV
Summary of the method: as §1

[4] = tested on: SF295 cells; test: CyQuant cell proliferation assay; assay type: cell-based; details: Homo sapiens, SF-295, 72 h, read-out: IC50 cell proliferation SF295
Summary of the method: (§2)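 CyQuant DNA-dye proliferation assay on cultured cells after 72 h exposure to test compound. Viability expressed relative to DMSO-treated control cells.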

[5] = tested on: NIH3T3 cells; test: Colony survival assay; assay type: cell-based, mouse; details: 2.5 μM or less
Summary of the method: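 Cells seeded as single cells at 250 per well and treated once the next day with test compound (0–5 μM) for 72 h. Grown until large colonies were visible: 1 week for NIH3T3, 2 weeks for U251MG. Colonies stained with crystal violet for 4 h and counted.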

[6] = tested on: MCF-7 cells; test: CyQuant cell proliferation assay; assay type: cell-based; details: Homo sapiens, MCF7, 72 h, read-out: IC50 cell proliferation MCF-7
Summary of the method: as §2

## C/C=C(\C)C(=O)OCC1=C2/C(=C\[C@@]3(C)CC[C@](O)(O3)[C@H](C)C[C@@H]2O)OC1=O [Compound 22]
[1]
  effect on Stat5:Stat5 activity, cell-free EMSA: weak effects
[2]
  effect on EGF-stimulated pStat1 levels: no effect
[3]
  effect on Stat1:Stat1 activity, cell-free EMSA: weak effects
[4]
  IC50: 7.4 to 18.3 µM
[5]
  effects on NIH3T3 colony numbers: moderate or none
[6]
  IC50: 4.8 to 9.6 µM
